How the values were obtained:
PC-3 [1] = experiment: Cell cycle arrest in human PC3 cells assessed as accumulation at G2 phase at 0.5 uM after 24 hrs using propidium iodide staining by FACS analysis (reference value: 12 %); assay type: functional
IGROV-1 [2] = experiment: Induction of apoptosis in human IGROV1 cells assessed as early apoptosis at 50 uM using annexin V/7-AAD by FACS analysis (reference value: 9 %); assay type: functional
OVCAR-5 = experiment: Antitumor activity against human OVCAR5 cells xenografted in SCID mouse assessed as bone metastasis at 55 mg/kg, ip administered 5 consecutive days in a week for two cycles measured after 2 cycles relative to control; assay type: functional; conditions: OVCAR-5, ip, route intraperitoneal, read-out: TGI
In short: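 SCID mice carried OVCAR5 xenografts (10^6 cells per inoculum), 16 mice (32 tumors) per group, with ip dosing in 5% Tween 80 from a tumor volume of about 100 mm3. Caliper volume was measured twice weekly and %ΔT/ΔC derived. At termination, primary tumors were weighed and secondary metastases were scored at axillary and bone sites (n = 7−8). Two-tailed t test.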

[3] = Displacement of [3H]batrachotoxin benzoate from Na+ channel after 60 mins by liquid scintillation counting
In short: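 Na+ channel site 2 binding: vesicle preparation (150−500 μg protein) incubated 60 min with 20−25 nM [3H]BTX-B and 50 μg Leiurius quinquestriatus venom. Buffer was 130 mM choline chloride, 50 mM HEPES/Tris pH 7.4, glucose, MgSO4, KCl, BSA. Filtered on GF/C with cold washes; scintillation counting. Nonspecific binding defined with 250 μM veratridine.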

IGROV-1 [4] = experiment: Cell cycle arrest in human IGROV1 cells assessed as accumulation at G1 phase at 15 uM after 24 hrs using propidium iodide staining by FACS analysis (reference value: 27 %); assay type: functional
In short: (§1)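 Cells were plated 24 h before treatment and exposed for 24 h at final 0.5, 5, 15 and 50 μM in 0.5% DMSO, against vehicle-treated controls. Cells were then trypsinised and fixed in cold ethanol for 3 h at 4 °C. They were stained in a mix of RNase (200 μg/mL) and PI (1 mg/mL) for 45 min at room temperature in the dark. Flow cytometry used 488 nm excitation and 10 000 gated cells. Phase percentages were assigned from DNA content.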

IGROV-1 [5] = experiment: Induction of apoptosis in human IGROV1 cells assessed as healthy cells at 50 uM using annexin V/7-AAD by FACS analysis (reference value: 86 %); assay type: functional
BXPC-3 [6] = experiment: Cell cycle arrest in human BxPC3 cells assessed as accumulation at >G2/M phase at 5 uM after 24 hrs using propidium iodide staining by FACS analysis (reference value: 6 %); assay type: functional; in short: as §1
BXPC-3 [7] = experiment: Induction of apoptosis in human BxPC3 cells assessed as early apoptosis at 50 uM using annexin V/7-AAD by FACS analysis (reference value: 9 %); assay type: functional
PC-3 [8] = experiment: Induction of apoptosis in human PC3 cells assessed as healthy cells at 50 uM using annexin V/7-AAD by FACS analysis (reference value: 91 %); assay type: functional
[9] = (§2) Growth inhibition of human HUVEC cells after 48 hrs by SRB assay; assay type: cell-based; conditions: HUVEC cells
In short: (§3)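 Cells grown in RPMI 1640 with 5% heat-inactivated FCS, 2 mM L-glutamine and antibiotics, 37 °C, 5% CO2. Seeded at 3500–30000 cells/well and left 24 h before dosing. DMSO solutions added at 10-fold dilutions from 100 to 0.01 μM for 48 h. Cells TCA-fixed and SRB-stained, absorbance read at 540 nm; GI50 derived against the time-zero plate.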

HUVEC = experiment: as §2; assay type: cell-based; conditions: huvec, 48 h; in short: as §3
SK-HEP1 = experiment: Growth inhibition of human SKHEP1 cells after 48 hrs by SRB assay; assay type: functional; conditions: SK-HEP1, 48 h; in short: as §3
PC-3 [10] = experiment: Induction of apoptosis in human PC3 cells assessed as healthy cells at 15 uM using annexin V/7-AAD by FACS analysis (reference value: 91 %); assay type: functional
PC-3 [11] = experiment: Cell cycle arrest in human PC3 cells assessed as accumulation at S phase at 15 uM after 24 hrs using propidium iodide staining by FACS analysis (reference value: 42 %); assay type: functional
IGROV-1 [12] = experiment: Cell cycle arrest in human IGROV1 cells assessed as accumulation at >G2/M phase at 5 uM after 24 hrs using propidium iodide staining by FACS analysis (reference value: 21 %); assay type: functional; in short: as §1
PC-3 [13] = experiment: Cell cycle arrest in human PC3 cells assessed as accumulation at sub G1 phase at 0.5 uM after 24 hrs using propidium iodide staining by FACS analysis (reference value: 4 %); assay type: functional
HCT-116 = experiment: Growth inhibition of human HCT116 cells after 48 hrs by SRB assay; assay type: functional; conditions: HCT-116, 48 h; in short: as §3
BXPC-3 [14] = experiment: Cell cycle arrest in human BxPC3 cells assessed as accumulation at sub G1 phase at 0.5 uM after 24 hrs using propidium iodide staining by FACS analysis (reference value: 9 %); assay type: functional; in short: as §1
BXPC-3 [15] = experiment: Antitumor activity against human BxPC3 cells xenografted in SCID mouse assessed as tumor growth inhibition at 50 mg/kg, ip administered 3 consecutives days per week for one cycle relative to control; assay type: functional; conditions: BXPC-3, ip, route intraperitoneal, read-out: TGI
BXPC-3 [16] = experiment: Antitumor activity against human BxPC3 cells xenografted in SCID mouse assessed as tumor growth inhibition at 45 mg/kg, ip administered 3 consecutives days per week for three cycles measured after 3 cycles relative to control; assay type: functional; conditions: BXPC-3, ip, route intraperitoneal, read-out: TGI
In short: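 BxPC3 xenografts were grown in SCID mice from inocula of 10^6 exponentially growing cells, with 10 mice (20 tumors) per group. Treatment started ip once tumors averaged about 100 mm3. The test agent was given in 5% Tween 80 and gemcitabine in water for injection. Tumor volume was measured by caliper twice weekly and %ΔT/ΔC was computed; two-tailed Student's t test.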

HCT-15 = experiment: Growth inhibition of human HCT15 cells after 48 hrs by SRB assay; assay type: functional; conditions: HCT-15, 48 h; in short: as §3
IGROV-1 [17] = experiment: Induction of apoptosis in human IGROV1 cells assessed as healthy cells at 15 uM using annexin V/7-AAD by FACS analysis (reference value: 86 %); assay type: functional
PC-3 [18] = experiment: Cell cycle arrest in human PC3 cells assessed as accumulation at sub G1 phase at 5 uM after 24 hrs using propidium iodide staining by FACS analysis (reference value: 4 %); assay type: functional
PC-3 [19] = experiment: Induction of apoptosis in human PC3 cells assessed as total apoptotic death at 50 uM using annexin V/7-AAD by FACS analysis (reference value: 8 %); assay type: functional
In short: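 Cells plated 24 h before treatment, then exposed 24 h to 0.5, 5, 15 or 50 μM compound (final DMSO 0.5%); vehicle controls included. Cells scraped and stained with annexin V-FITC and 7-AAD for 15 min on ice in the dark. Flow cytometry with 488 nm excitation, 10,000 gated cells. Early apoptosis was annexin V+/7-AAD−, late was annexin V+/7-AAD+.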

PC-3 [20] = experiment: Cell cycle arrest in human PC3 cells assessed as accumulation at G1 phase at 0.5 uM after 24 hrs using propidium iodide staining by FACS analysis (reference value: 36 %); assay type: functional
[21] = read-out: LC50 (the source's name)

SMILES: CN1CCN(CCCc2ccc(C(c3ccccc3)C34CC5CC(CC(C5)C3)C4)cc2)CC1 (configuration not stated)
- Activity (PC-3 [1]): 15%
- Activity (IGROV-1 [2]): 40%
- inhibition in vivo at 55 mg/kg (OVCAR-5): 25%
- IC50 [3]: > 1 µM
- Activity (IGROV-1 [4]): 23%
- Activity (IGROV-1 [5]): 26%
- Activity (BXPC-3 [6]): 5%
- Activity (BXPC-3 [7]): 2%
- Activity (PC-3 [8]): 43%
- GI50 at 48 h [9]: 2.98 µM
- LC50 (HUVEC): 8.62 µM
- TGI (HUVEC): 5.8 µM
- GI50 (SK-HEP1): 3.49 µM
- TGI (SK-HEP1): 6.37 µM
- CC50 (SK-HEP1; [21]): 0.00924 µM
- Activity (PC-3 [10]): 71%
- Activity (PC-3 [11]): 31%
- Activity (IGROV-1 [12]): 20%
- Activity (PC-3 [13]): 4%
- GI50 (HCT-116): 3.38 µM
- TGI (HCT-116): 6.05 µM
- CC50 (HCT-116; [21]): 0.00873 µM
- Activity (BXPC-3 [14]): 11%
- inhibition in vivo at 50 mg/kg (BXPC-3 [15]): 41.6%
- inhibition in vivo at 45 mg/kg (BXPC-3 [16]): 37.2%
- GI50 (HCT-15): 3.5 µM
- TGI (HCT-15): 6.35 µM
- CC50 (HCT-15; [21]): 0.0092 µM
- Activity (IGROV-1 [17]): 35%
- Activity (PC-3 [18]): 11%
- Activity (PC-3 [19]): 23%
- Activity (PC-3 [20]): 34%

Source: ChEMBL document CHEMBL2202989, “New adamantane phenylalkylamines with σ-receptor binding affinity and anticancer activity, associated with putative antagonism of neuropathic pain” (J Med Chem, 2012)
